Data reported in article PMC2880618 (Bioconjugate chemistry, 2009).
“And” between values parts separate entries of the source, which are not always exact repeats. Identical values can stand only once. One block for each compound: values may come before it.

What was measured:
[1] = Lipophilicity, shake flask 1-octanol/PBS pH 7.4; format: physicochemical; details: 1-octanol/phosphate-buffered saline
Procedure, shortened: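 Shake-flask partition: ~500 Kcpm radiotracer added to 1 mL 1-octanol plus 1 mL PBS pH 7.4, in triplicate. Tubes vortexed 3 min and layers allowed to separate. 100 μL aliquots of each phase counted for radioactivity; log P calculated from the counts.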

B16F1 melanoma cells = assay: In vitro uptake assay in melanoma cells; format: cell-based, mouse; details: 1×10^6 cells/tube, 60 min, room temperature, n=3 tubes
Procedure, shortened: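 B16F1 mouse melanoma cells grown in DMEM with 10% FBS at 37°C, 5% CO2. At 80–90% confluence they were trypsinized and resuspended in PBS pH 7.4. Aliquots of 1×10^5, 5×10^5, 8×10^5 and 1×10^6 cells in triplicate tubes got ~200 Kcpm radiotracer for 1 hr at 22°C. Tubes were centrifuged and pellets washed with PBS; wash and pellet were gamma-counted. Uptake = % of total added activity in pellet.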

[2] = Tissue distribution studies in normal ICR mice; format: in vivo; details: tail vein, mean±SEM n=5
Procedure, shortened: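 Normal ICR mice (6–8 weeks) received ~15 μCi radiotracer in 100 μL saline by tail vein. At 30, 60, 120 and 180 min mice were euthanized; tissues removed, washed with PBS, weighed and gamma-counted with an injected-dose standard. Values expressed as %ID/g; group differences by unpaired Student's t-test, P<0.05.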

[3] = tested on: B16F1 melanoma tumor xenograft; assay: Tissue distribution studies in C57 mice bearing B16F1 tumor xenograft; format: in vivo; details: for F-18 uptake in brain, Percent Injected Dose per gram Tissue / F-18 uptake in heart, Percent Injected Dose per gram Tissue / F-18 uptake in intestine, Percent Injected Dose per gram Tissue / F-18 uptake in kidneys, Percent Injected Dose per gram Tissue / F-18 uptake in liver, Percent Injected Dose per gram Tissue / F-18 uptake in lung, Percent Injected Dose per gram Tissue / F-18 uptake in muscle, Percent Injected Dose per gram Tissue / F-18 uptake in spleen, Percent Injected Dose per gram Tissue / F-18 uptake in the tumor / F-18 uptake in blood, Percent Injected Dose per gram Tissue / F-18 uptake in bone, Percent Injected Dose per gram Tissue: C57 mice bearing B16F1 melanoma tumor xenograft; for F-18 uptake in brain, Percent Injected Dose per gram Tissue / F-18 uptake in heart, Percent Injected Dose per gram Tissue / F-18 uptake in intestine, Percent Injected Dose per gram Tissue / F-18 uptake in kidneys, Percent Injected Dose per gram Tissue / F-18 uptake in liver, Percent Injected Dose per gram Tissue / F-18 uptake in lung, Percent Injected Dose per gram Tissue / F-18 uptake in muscle, Percent Injected Dose per gram Tissue / F-18 uptake in spleen, Percent Injected Dose per gram Tissue / F-18 uptake in blood, Percent Injected Dose per gram Tissue / F-18 uptake in bone, Percent Injected Dose per gram Tissue: tail vein, mean±SEM n=5; for F-18 uptake in the tumor: n=5
Procedure, shortened: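 C57 mice (6–8 weeks) inoculated in the right flank with ~5×10^6 B16F1 cells in 0.1 mL Matrigel:PBS (50:50). Studied once tumors exceeded 200 mm³. ~15 μCi radiotracer in 100 μL saline given by tail vein. Mice euthanized at 30, 60, 120 and 180 min; tissues washed, weighed and gamma-counted against an injected-dose standard. %ID/g ([…], n=5) and tumor-to-tissue ratios reported.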

[4] = C57 normal mice, cited from earlier work
sigma-1 receptor = sigma-1 receptor (Cavia porcellus, UniProt Q60492); assay: Sigma-1 receptor competitive binding assay; set-up: species or system guinea pig
sigma-1 receptor, sequence (Q60492 whole entry): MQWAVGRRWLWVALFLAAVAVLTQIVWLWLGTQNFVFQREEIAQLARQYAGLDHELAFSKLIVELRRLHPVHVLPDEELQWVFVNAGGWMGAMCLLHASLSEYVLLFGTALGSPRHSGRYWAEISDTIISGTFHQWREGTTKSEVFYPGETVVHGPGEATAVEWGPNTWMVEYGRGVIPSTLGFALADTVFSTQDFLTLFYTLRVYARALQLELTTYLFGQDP
Procedure, shortened: (§1)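 Sigma-1: guinea pig brain membranes with 3H-PENT. Sigma-2: rat liver membranes from Sprague-Dawley rats with 3H-DTG, plus 1 μM dextrallorphane to mask sigma-1 sites.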

sigma-2 receptor = biological target: T1, sigma-2 receptor (Rattus norvegicus, UniProt Q5U3Y7); assay: Sigma-2 receptor competitive binding assay
T1 sequence (Q5U3Y7 1-176): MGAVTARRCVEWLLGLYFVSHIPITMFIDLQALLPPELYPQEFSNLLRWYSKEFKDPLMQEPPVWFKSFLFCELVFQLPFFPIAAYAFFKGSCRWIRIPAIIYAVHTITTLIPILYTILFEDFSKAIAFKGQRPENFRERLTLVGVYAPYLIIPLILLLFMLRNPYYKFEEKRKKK
Procedure, shortened: as §1

[5] = C57 mice bearing B16F1 melanoma tumor, 180 min post-injection

logP [1]: 1.7
F-18 uptake in blood, Percent Injected Dose per gram Tissue ([2]; 30 min post injection): 0.78 ± 0.07 %ID/g
F-18 uptake in bone, Percent Injected Dose per gram Tissue ([2]; 30 min post injection): 0.81 ± 0.19 %ID/g
F-18 uptake in brain, Percent Injected Dose per gram Tissue ([2]; 30 min post injection): 2.16 ± 0.32 %ID/g
F-18 uptake in heart, Percent Injected Dose per gram Tissue ([2]; 30 min post injection): 1.10 ± 0.14 %ID/g
F-18 uptake in kidneys, Percent Injected Dose per gram Tissue ([2]; 30 min post injection): 4.13 ± 0.68 %ID/g
F-18 uptake in liver, Percent Injected Dose per gram Tissue ([2]; 30 min post injection): 3.12 ± 0.62 %ID/g
F-18 uptake in lung, Percent Injected Dose per gram Tissue ([2]; 30 min post injection): 1.75 ± 0.43 %ID/g
F-18 uptake in muscle, Percent Injected Dose per gram Tissue ([2]; 30 min post injection): 0.88 ± 0.13 %ID/g
F-18 uptake in spleen, Percent Injected Dose per gram Tissue ([2]; 30 min post injection): 2.35 ± 0.07 %ID/g
F-18 uptake in blood, Percent Injected Dose per gram Tissue ([2]; 60 min post injection): 0.67 ± 0.05 %ID/g
F-18 uptake in brain, Percent Injected Dose per gram Tissue ([2]; 60 min post injection): 1.54 ± 0.24 %ID/g
F-18 uptake in heart, Percent Injected Dose per gram Tissue ([2]; 60 min post injection): 0.92 ± 0.10 %ID/g
F-18 uptake in intestine, Percent Injected Dose per gram Tissue ([2]; 60 min post injection): 1.39 ± 0.54 %ID/g
F-18 uptake in liver, Percent Injected Dose per gram Tissue ([2]; 60 min post injection): 3.61 ± 0.48 %ID/g
F-18 uptake in lung, Percent Injected Dose per gram Tissue ([2]; 60 min post injection): 1.84 ± 0.41 %ID/g
F-18 uptake in muscle, Percent Injected Dose per gram Tissue ([2]; 60 min post injection): 0.65 ± 0.11 %ID/g
F-18 uptake in spleen, Percent Injected Dose per gram Tissue ([2]; 60 min post injection): 1.87 ± 0.46 %ID/g
F-18 uptake in brain, Percent Injected Dose per gram Tissue ([2]; 120 min post injection): 0.52 ± 0.07 %ID/g
F-18 uptake in heart, Percent Injected Dose per gram Tissue ([2]; 120 min post injection): 0.28 ± 0.05 %ID/g
F-18 uptake in intestine, Percent Injected Dose per gram Tissue ([2]; 120 min post injection): 0.26 ± 0.26 %ID/g
F-18 uptake in kidneys, Percent Injected Dose per gram Tissue ([2]; 120 min post injection): 1.58 ± 0.51 %ID/g
F-18 uptake in blood, Percent Injected Dose per gram Tissue ([2]; 180 min post injection): 0.21 ± 0.03 %ID/g
F-18 uptake in bone, Percent Injected Dose per gram Tissue ([2]; 180 min post injection): 0.24 ± 0.10 %ID/g
F-18 uptake in heart, Percent Injected Dose per gram Tissue ([2]; 180 min post injection): 0.23 ± 0.03 %ID/g
F-18 uptake in intestine, Percent Injected Dose per gram Tissue ([2]; 180 min post injection): 0.40 ± 0.11 %ID/g
F-18 uptake in kidneys, Percent Injected Dose per gram Tissue ([2]; 180 min post injection): 1.34 ± 0.36 %ID/g
F-18 uptake in liver, Percent Injected Dose per gram Tissue ([2]; 180 min post injection): 1.12 ± 0.20 %ID/g
F-18 uptake in lung, Percent Injected Dose per gram Tissue ([2]; 180 min post injection): 0.49 ± 0.07 %ID/g
F-18 uptake in spleen, Percent Injected Dose per gram Tissue ([2]; 180 min post injection): 0.53 ± 0.08 %ID/g
F-18 uptake in brain, Percent Injected Dose per gram Tissue ([3]; 30 min post injection): 2.02 ± 0.35 %ID/g
F-18 uptake in heart, Percent Injected Dose per gram Tissue ([3]; 30 min post injection): 1.25 ± 0.28 %ID/g
F-18 uptake in intestine, Percent Injected Dose per gram Tissue ([3]; 30 min post injection): 1.94 ± 0.51 %ID/g
F-18 uptake in kidneys, Percent Injected Dose per gram Tissue ([3]; 30 min post injection): 4.50 ± 1.33 %ID/g
F-18 uptake in liver, Percent Injected Dose per gram Tissue ([3]; 30 min post injection): 3.27 ± 0.90 %ID/g
F-18 uptake in lung, Percent Injected Dose per gram Tissue ([3]; 30 min post injection): 2.46 ± 1.27 %ID/g
F-18 uptake in muscle, Percent Injected Dose per gram Tissue ([3]; 30 min post injection): 1.09 ± 0.18 %ID/g
F-18 uptake in spleen, Percent Injected Dose per gram Tissue ([3]; 30 min post injection): 2.14 ± 0.41 %ID/g
F-18 uptake in the tumor ([3]; 60 min post injection): 7.00±2.76 %ID/g
F-18 uptake in blood, Percent Injected Dose per gram Tissue ([3]; 60 min post injection): 0.68 ± 0.21 %ID/g
F-18 uptake in bone, Percent Injected Dose per gram Tissue ([3]; 60 min post injection): 0.90 ± 0.27 %ID/g
F-18 uptake in brain, Percent Injected Dose per gram Tissue ([3]; 60 min post injection): 1.68 ± 0.43 %ID/g
F-18 uptake in heart, Percent Injected Dose per gram Tissue ([3]; 60 min post injection): 1.27 ± 0.50 %ID/g
F-18 uptake in intestine, Percent Injected Dose per gram Tissue ([3]; 60 min post injection): 1.98 ± 0.88 %ID/g
F-18 uptake in kidneys, Percent Injected Dose per gram Tissue ([3]; 60 min post injection): 5.38 ± 1.86 %ID/g
F-18 uptake in liver, Percent Injected Dose per gram Tissue ([3]; 60 min post injection): 5.01 ± 2.06 %ID/g
F-18 uptake in lung, Percent Injected Dose per gram Tissue ([3]; 60 min post injection): 2.48 ± 1.27 %ID/g
F-18 uptake in muscle, Percent Injected Dose per gram Tissue ([3]; 60 min post injection): 1.10 ± 0.38 %ID/g
F-18 uptake in spleen, Percent Injected Dose per gram Tissue ([3]; 60 min post injection): 1.83 ± 0.54 %ID/g
F-18 uptake in the tumor ([3]; 120 min post injection): 6.57±1.66 %ID/g
F-18 uptake in bone, Percent Injected Dose per gram Tissue ([3]; 120 min post injection): 0.57 ± 0.32 %ID/g
F-18 uptake in brain, Percent Injected Dose per gram Tissue ([3]; 120 min post injection): 0.64 ± 0.40 %ID/g
F-18 uptake in kidneys, Percent Injected Dose per gram Tissue ([3]; 120 min post injection): 1.41 ± 0.11 %ID/g
F-18 uptake in liver, Percent Injected Dose per gram Tissue ([3]; 120 min post injection): 2.35 ± 1.20 %ID/g
F-18 uptake in lung, Percent Injected Dose per gram Tissue ([3]; 120 min post injection): 1.47 ± 0.47 %ID/g
F-18 uptake in muscle, Percent Injected Dose per gram Tissue ([3]; 120 min post injection): 0.57 ± 0.54 %ID/g
F-18 uptake in spleen, Percent Injected Dose per gram Tissue ([3]; 120 min post injection): 0.71 ± 0.37 %ID/g
F-18 uptake in blood, Percent Injected Dose per gram Tissue ([3]; 180 min post injection): 0.13 ± 0.03 %ID/g
F-18 uptake in bone, Percent Injected Dose per gram Tissue ([3]; 180 min post injection): 0.17 ± 0.05 %ID/g
F-18 uptake in brain, Percent Injected Dose per gram Tissue ([3]; 180 min post injection): 0.29 ± 0.05 %ID/g
F-18 uptake in heart, Percent Injected Dose per gram Tissue ([3]; 180 min post injection): 0.21 ± 0.04 %ID/g
F-18 uptake in kidneys, Percent Injected Dose per gram Tissue ([3]; 180 min post injection): 0.83 ± 0.23 %ID/g
F-18 uptake in muscle, Percent Injected Dose per gram Tissue ([3]; 180 min post injection): 0.17 ± 0.03 %ID/g
F-18 uptake in spleen, Percent Injected Dose per gram Tissue ([3]; 180 min post injection): 0.44 ± 0.25 %ID/g
tumor to blood ratio ([3]; C57 mice bearing B16F1 melanoma tumor, 60 min post-injection): 8.3±3
tumor to liver ratio [3, 5]: 6.33±1.9
tumor to lung ratio [3, 5]: 21.90±4.68 and > 20
tumor to muscle ratio [3, 5]: 32.91±6.11 and > 20
tumor to spleen ratio [3, 5]: 14.90±6.47
SMILES: CCN(CC)CCNC(=O)c1ccc([18F])cc1 [[^18F]-DAFBA, N-(2-diethylaminoethyl)-4-[^18F]fluorobenzamide]
percent uptake by cells (percent of total added radioactivity) (B16F1 melanoma cells): 5.60±2.67%

SMILES: CCN(CC)CCNC(=O)c1ccc(OC)c(I)c1 [[^*I]IMBA, [^*I]N-(2-diethylaminoethyl) 3-iodo 4-methoxybenzamide]
radioiodine uptake in blood ([4]; 60 min post injection): 0.84±0.08 %ID/g
radioiodine uptake in liver ([4]; 60 min post injection): 3.09±0.45 %ID/g
radioiodine uptake in lungs ([4]; 60 min post injection): 1.06±0.23 %ID/g
radioiodine uptake in intestine [4]: 7.70±4.70 %ID/g
radioiodine uptake in the stomach [4]: 9.72±1.51 %ID/g

IC50 (sigma-1 receptor): > 1000 nM
IC50 (sigma-2 receptor): > 1000 nM
SMILES: CCN(CC)CCNC(=O)c1ccc(F)cc1 [DAFBA, N-(2-diethylaminoethyl)-4-fluorobenzamide]
